Assay results reported in ChEMBL document CHEMBL1126796, “2-(Alkylamino)nicotinic acid and analogs. Potent angiotensin II antagonists” (J Med Chem, 1993).
Activity calls are given as the source filed them. The calls are words filed in the database; no cut-off is given here.

What was measured:
Rattus norvegicus [1] = assay: % decrease in blood pressure after 24 hours at a dose of 1 mg/kg in male rats by using Furosemide-treated spontaneous hypertensive model; assay type: functional
Procedure, shortened: (§1)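 Male SHR, 20-24 weeks old, pretreated with furosemide 10 mg/kg sc at 22 and 4 h before the experiment; compound dosed orally. Arterial pressure was recorded from an indwelling femoral artery catheter with on-line blood pressure and heart rate analysis. Read-out is % fall in blood pressure at 4 h and at 24 h, ±SEM, with number of rats.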

Rattus norvegicus [2] = assay: % decrease in blood pressure after 4 hours at a dose of 1 mg/kg in male rats by using Furosemide-treated spontaneous hypertensive model; assay type: functional; procedure, shortened: as §1
[3] = Apparent bioavailability after oral dose of 3.87 mg/kg; assay type: ADME, organism-based; settings: eutheria, in vivo
Procedure, shortened: (§2)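 Male Sprague-Dawley-derived rats were dosed with compound in normal saline (1 mL/kg), by gavage or as a slow IV bolus into the jugular vein. Heparinized tail-vein blood was taken at 0.25-24 h, extracted liquid-liquid and assayed by reverse-phase HPLC. Cmax is the observed peak concentration and AUC is mean (SEM). F compares oral with IV AUC, corrected for dose and assuming dose proportionality.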

[4] = Volume of distribution of the terminal phase (= CLp+ plasma elimination rate constant) after intravenous dose of 3.87 mg/kg; assay type: ADME, organism-based; set-up: dose 3.87 mg/kg, route intravenous; settings: read-out: Vbeta
Procedure, shortened: (§3)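 Jugular-vein slow iv bolus (normal saline, 1 mL/kg) in male Sprague-Dawley-derived rats. Plasma was sampled via the tail vein at 0.1–24 h and measured by reverse-phase HPLC after liquid-liquid extraction. Central volume was taken as dose divided by plasma concentration at time zero. Terminal-phase volume was derived from clearance and the plasma elimination rate constant.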

[5] = molecular target: T1, Type-1 angiotensin II receptor A (Rattus norvegicus, UniProt P25095); assay: Binding affinity against angiotensin II receptor from rat liver
T1 sequence (P25095 whole entry): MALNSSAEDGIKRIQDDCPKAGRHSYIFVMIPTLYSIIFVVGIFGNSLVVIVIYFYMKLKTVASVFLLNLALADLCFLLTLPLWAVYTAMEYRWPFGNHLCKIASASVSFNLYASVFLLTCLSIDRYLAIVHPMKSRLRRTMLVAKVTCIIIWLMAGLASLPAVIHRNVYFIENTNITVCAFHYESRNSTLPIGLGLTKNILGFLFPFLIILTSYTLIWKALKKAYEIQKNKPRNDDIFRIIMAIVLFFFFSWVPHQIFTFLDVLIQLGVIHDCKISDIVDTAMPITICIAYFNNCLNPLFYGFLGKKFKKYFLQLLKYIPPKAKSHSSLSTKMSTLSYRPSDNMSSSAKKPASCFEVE
Procedure, shortened: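 Rat liver membranes were incubated with [125I]-saralasin to measure angiotensin II type 1 receptor binding. Nonspecific binding was defined with 1 µM angiotensin.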

Rattus norvegicus [6] = assay: % decrease in blood pressure after 4 hours in male rats at a dose of 0.3 mg/kg by using Renal artery hypertensive model; assay type: functional
Procedure, shortened: (§4)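 Male Sprague-Dawley rats (300-350 g) were made hypertensive by renal artery ligation and used on day 6 or 7 after ligation. Arterial pressure was measured from an indwelling femoral artery catheter, with blood pressure and heart rate recorded on line. Read-out is % decrease in blood pressure at 4 h, ±SEM, with number of rats.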

[7] = Half-life period of compound after intravenous dose of 3.87 mg/kg; assay type: ADME, organism-based; set-up: dose 3.87 mg/kg, route intravenous; settings: in vivo
Procedure, shortened: (§5)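 Male Sprague-Dawley-derived rats. Compound was given in normal saline at 1 mL/kg, either as a slow iv bolus into the jugular vein or orally by gavage. Plasma underwent liquid-liquid extraction and reverse-phase HPLC. Terminal elimination half-life and time of observed peak concentration were taken from the profiles.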

Rattus norvegicus [8] = assay: % decrease in blood pressure after 4 hours in male rats at a dose of 0.03 mg/kg by using Renal artery hypertensive model; assay type: functional; procedure, shortened: as §4
[9] = Cmax value after oral dose of 3.87 mg/kg; assay type: ADME, organism-based; set-up: dose 3.87 mg/kg, route oral; settings: in vivo; procedure, shortened: as §2
[10] = Volume of distribution of central compartment (= dose+ plasma concentration at time zero) after intravenous dose of 3.87 mg/kg; assay type: ADME, organism-based; set-up: dose 3.87 mg/kg, route intravenous; settings: read-out: VI; procedure, shortened: as §3
[11] = Area under curve after oral dose of 3.87 mg/kg; assay type: ADME, organism-based; set-up: dose 3.87 mg/kg, route oral; settings: in vivo; procedure, shortened: as §2
[12] = Half-life period after oral dose of 3.87 mg/kg; assay type: ADME, organism-based; set-up: dose 3.87 mg/kg, route oral; settings: in vivo; procedure, shortened: as §5
Rattus norvegicus [13] = assay: % decrease in blood pressure after 4 hours at a dose of 3 mg/kg in male rats by using Renal artery hypertensive model; assay type: functional; procedure, shortened: as §4
Rattus norvegicus [14] = assay: % decrease in blood pressure after 4 hours in male rats at a dose of 0.1 mg/kg by using Renal artery hypertensive model; assay type: functional; procedure, shortened: as §4
[15] = Tmax value after oral dose of 3.87 mg/kg; assay type: ADME, organism-based; set-up: dose 3.87 mg/kg, route oral; settings: in vivo; procedure, shortened: as §5
[16] = Plasma clearance after intravenous dose of 3.87 mg/kg; assay type: ADME, organism-based; set-up: dose 3.87 mg/kg, route intravenous; settings: read-out: Clp
Procedure, shortened: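 Male Sprague-Dawley-derived rats received a slow iv bolus into the jugular vein of the compound in normal saline (1 mL/kg). Tail-vein heparinized blood was drawn from 0.1 to 24 h and assayed by reverse-phase HPLC after liquid-liquid extraction. Total plasma clearance was calculated as dose divided by AUC and reported as mean (SEM).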

Rattus norvegicus [17] = assay: % decrease in blood pressure after 4 hours at a dose of 1 mg/kg in male rats by using Furosemide-treated spontaneous hypertensive model; IA means inactive; assay type: functional, organism-based; set-up: dose 1 mg/kg; procedure, shortened: as §1
Rattus norvegicus [18] = assay: % decrease in blood pressure after 4 hours in male rats at a dose of 3 mg/kg administered iv by using Renal artery hypertensive model; IA means inactive; assay type: functional, organism-based; set-up: dose 3 mg/kg; procedure, shortened: as §4
Rattus norvegicus [19] = assay: % decrease in blood pressure after 4 hours at a dose of 3 mg/kg administered iv in male rats by using Renal artery hypertensive model; IA means inactive; assay type: functional, organism-based; set-up: dose 3 mg/kg; procedure, shortened: as §4
Rattus norvegicus [20] = assay: % decrease in blood pressure after 4 hours at a dose of 0.3 mg/kg in male rats by using Renal artery hypertensive model; assay type: functional; procedure, shortened: as §4
Rattus norvegicus [21] = assay: % decrease in blood pressure after 4 hours at a dose of 0.3 mg/kg in male rats by using Renal artery hypertensive model; IA means inactive; assay type: functional, organism-based; set-up: dose 0.3 mg/kg; procedure, shortened: as §4
Rattus norvegicus [22] = assay: % decrease in blood pressure after 24 hours at a dose of 0.1 mg/kg in male rats by using Furosemide-treated spontaneous hypertensive model; assay type: functional; procedure, shortened: as §1
Rattus norvegicus [23] = assay: % decrease in blood pressure after 24 hours at a dose of 0.3 mg/kg in male rats by using Furosemide-treated spontaneous hypertensive model; assay type: functional; procedure, shortened: as §1
Rattus norvegicus [24] = assay: % decrease in blood pressure after 4 hours at a dose of 0.1 mg/kg in male rats by using Furosemide-treated spontaneous hypertensive model; assay type: functional; procedure, shortened: as §1
Rattus norvegicus [25] = assay: % decrease in blood pressure after 4 hours at a dose of 0.3 mg/kg in male rats by using Furosemide-treated spontaneous hypertensive model; assay type: functional; procedure, shortened: as §1

## CCCCN(Cc1ccc(-c2ccccc2-c2nn[nH]n2)cc1)c1nccnc1C(=O)O
Rattus norvegicus [1]
  Decrease in blood pressure: 21%
Rattus norvegicus [2]
  Decrease in blood pressure: 7%

## CCc1nc2c(C)cc(C)nc2n1Cc1ccc(-c2ccccc2-c2nnn[nH]2)cc1 [L-158809]
[3]
  bioavailability: 66.7%
[4]
  Vd: 1.78 L/kg
[5]
  Ki: 0.45 nM
Rattus norvegicus [6]
  Decrease in blood pressure: 25%
Rattus norvegicus [1]
  Decrease in blood pressure: 30%
[7]
  half-life: 4.5 h
Rattus norvegicus [8]
  Decrease in blood pressure: 8%
[9]
  Cmax: 1590 ng/mL
[10]
  Vd: 0.41 L/kg
[11]
  AUC: 11.14 µg/h/mL
[12]
  half-life: 3.9 h
Rattus norvegicus [13]
  Decrease in blood pressure: 32%
Rattus norvegicus [14]
  Decrease in blood pressure: 15%
[15]
  Tmax: 2 h
Rattus norvegicus [2]
  Decrease in blood pressure: 32%
[16]
  clearance: 1.47 mL/min

## CCCN(Cc1ccc(-c2ccccc2-c2nn[nH]n2)cc1)c1ncccc1C(=O)OC
Rattus norvegicus [17]
  Decrease in blood pressure: inactive

## CCc1ncc(C(=O)O)c(NCc2ccc(-c3ccccc3-c3nn[nH]n3)cc2)n1.Cl
Rattus norvegicus [18]
  Decrease in blood pressure: inactive
[5]
  Ki: 68.1 nM
Rattus norvegicus [19]
  Decrease in blood pressure: inactive

## CCCN(Cc1ccc(-c2ccccc2-c2nn[nH]n2)cc1)c1ncccc1C=O
Rattus norvegicus [20]
  Decrease in blood pressure: 15%

## CCCN(Cc1ccc(-c2ccccc2-c2nn[nH]n2)cc1)c1ncccc1CO
Rattus norvegicus [21]
  Decrease in blood pressure: inactive

## CCCN(Cc1ccc(-c2ccccc2-c2nn[nH]n2)cc1)c1nc(C)cnc1C(=O)O
Rattus norvegicus [1]
  Decrease in blood pressure: 18%
Rattus norvegicus [2]
  Decrease in blood pressure: 2%

## CCCN(Cc1ccc(-c2ccccc2-c2nn[nH]n2)cc1)c1ncccc1NS(=O)(=O)C(F)(F)F
Rattus norvegicus [20]
  Decrease in blood pressure: 6%

## CCCCN(Cc1ccc(-c2ccccc2-c2nn[nH]n2)cc1)c1ncccc1C(=O)O
Rattus norvegicus [22]
  Decrease in blood pressure: 22%
Rattus norvegicus [23]
  Decrease in blood pressure: 40%
Rattus norvegicus [24]
  Decrease in blood pressure: 5%
Rattus norvegicus [25]
  Decrease in blood pressure: 14%
Rattus norvegicus [14]
  Decrease in blood pressure: 16%
Rattus norvegicus [20]
  Decrease in blood pressure: 45%

## CCCN(Cc1ccc(-c2ccccc2-c2nn[nH]n2)cc1)c1nc(F)ccc1C(=O)O
Rattus norvegicus [1]
  Decrease in blood pressure: 36%
Rattus norvegicus [2]
  Decrease in blood pressure: 15%
